Experimental data gathered from unrelated publications.
Medium: plasma

SMILES	species	route	dose	bioavailability [%]
COc1ccc(N(Cc2csc(-c3ccccc3)n2)C(=O)CCCCCC(=O)NO)cc1	female Sprague-Dawley rat	oral	–	10.3
COc1nc(-c2cccc(-c3ccccc3)c2C)ccc1CNCCNC(=O)CCCCCCCCCCC(=O)N1CCN(CCNC(=O)c2cc3c(=O)n4cccc(C)c4nc3n(CCc3cccs3)c2=N)CC1	male Sprague-Dawley rat	intraperitoneal	4 mg/kg	74.8
Cc1cc(S(=O)(=O)NC2CC(N3CCN(CC4CCN(c5ccc6c(c5F)n(C)c(=O)n6C5CCC(=O)NC5=O)CC4)CC3)C2)ccc1Nc1ncc(C(F)(F)F)c(N2CCCC(C)(O)C2)n1 (stereo not shown)	rat	oral	10 mg/kg	1
O=C1CCC(N2Cc3cc(C4CCN(Cc5ccccc5)CC4)ccc3C2=O)C(=O)N1 (stereo not shown)	male Sprague-Dawley rat	oral	3 mg/kg	36.2
Cc1cc(S(=O)(=O)N[C@H]2CC[C@H](CN3CCN(c4cccc(NC5CCC(=O)NC5=O)c4)CC3)CC2)ccc1Nc1ncc(C(F)(F)F)c(N2CCC[C@](C)(O)C2)n1 (stereo partly shown)	rat	oral	10 mg/kg	13
CCCCC(=O)Nc1ccc(-c2ccc3ncn(CCC)c(=O)c3c2)cn1	male rat	oral	10 mg/kg	21.1
Cc1cc(S(=O)(=O)N[C@H]2CC[C@H](CN3CCN(c4ccc(C5CCC(=O)NC5=O)c(Cl)c4)CC3)CC2)ccc1Nc1ncc(C(F)(F)F)c(N2CCC[C@](C)(O)C2)n1 (stereo partly shown)	rat	oral	10 mg/kg	25
CC(C)C[C@H](NC(=O)NCc1cn(-c2ccccc2C(=O)OCn2cc(F)c(=O)[nH]c2=O)nn1)C(=O)NO	male Sprague-Dawley rat	oral	50 mg/kg	~0.64
COc1cc(-c2cc(C(C)=O)n3ccccc23)c(OC)cc1Cn1ccnc1	male Sprague-Dawley rat	oral	5 mg/kg	50.3
C[C@H]1Oc2cc(cnc2N)-c2c(nn(C)c2C#N)CN(C)C(=O)c2ccc(F)cc21	Sprague-Dawley rat	oral	–	8.6
